The source of these data is ChEMBL document CHEMBL2424622, “Development of amino-pyrimidine inhibitors of c-Jun N-terminal kinase (JNK): kinase profiling guided optimization of a 1,2,3-benzotriazole lead” (Bioorg Med Chem Lett, 2013).

Assay [1] concerns eIF-2-alpha kinase GCN2 (Homo sapiens), Q9P2K8 [S808G]. In words: Competitive binding affinity to GCN2 kinase domain 2 S808G mutant (unknown origin) at 10 uM in presence of ATP relative to control. An outline of the steps:
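In vitro ATP-site competition binding format, run as one member of a diverse 128-kinase profiling panel. Each compound was tested at a single concentration across the whole panel.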

The test system of assay [2] is Receptor-type tyrosine-protein kinase FLT3 (Homo sapiens), P36888 [UNDEFINED MUTATION]. Nature of the assay: Competitive binding affinity to FLT3 ITD mutant (unknown origin) at 10 uM in presence of ATP relative to control.
The species entered for another assay is Homo sapiens. Nature of the assay: Competitive binding affinity to EGFR L747 to T751 deletion mutant, Sins mutant (unknown origin) at 10 uM in presence of ATP relative to control.
The target in assay [3] is T1, Casein kinase I isoform alpha-like (Homo sapiens) (UniProt Q8N752).
T1 sequence (whole entry): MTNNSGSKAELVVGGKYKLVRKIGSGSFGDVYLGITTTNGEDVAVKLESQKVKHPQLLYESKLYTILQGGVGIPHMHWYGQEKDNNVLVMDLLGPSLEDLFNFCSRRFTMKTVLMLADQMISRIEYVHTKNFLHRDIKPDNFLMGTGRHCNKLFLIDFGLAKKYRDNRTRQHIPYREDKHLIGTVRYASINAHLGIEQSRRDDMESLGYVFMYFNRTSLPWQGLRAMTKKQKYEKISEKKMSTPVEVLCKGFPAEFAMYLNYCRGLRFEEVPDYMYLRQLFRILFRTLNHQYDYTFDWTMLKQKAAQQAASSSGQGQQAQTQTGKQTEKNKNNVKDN
In words: Competitive binding affinity to CSNK1A1L (unknown origin) at 10 uM in presence of ATP relative to control.

Assay [4] addresses Tyrosine-protein kinase receptor Tie-1 (Homo sapiens) (UniProt P35590). Nature of the assay: Competitive binding affinity to TIE1 (unknown origin) at 10 uM in presence of ATP relative to control.
The target of assay [5] is T2, Serine/threonine-protein kinase Nek1 (Homo sapiens) (UniProt Q96PY6).
T2 sequence (whole entry): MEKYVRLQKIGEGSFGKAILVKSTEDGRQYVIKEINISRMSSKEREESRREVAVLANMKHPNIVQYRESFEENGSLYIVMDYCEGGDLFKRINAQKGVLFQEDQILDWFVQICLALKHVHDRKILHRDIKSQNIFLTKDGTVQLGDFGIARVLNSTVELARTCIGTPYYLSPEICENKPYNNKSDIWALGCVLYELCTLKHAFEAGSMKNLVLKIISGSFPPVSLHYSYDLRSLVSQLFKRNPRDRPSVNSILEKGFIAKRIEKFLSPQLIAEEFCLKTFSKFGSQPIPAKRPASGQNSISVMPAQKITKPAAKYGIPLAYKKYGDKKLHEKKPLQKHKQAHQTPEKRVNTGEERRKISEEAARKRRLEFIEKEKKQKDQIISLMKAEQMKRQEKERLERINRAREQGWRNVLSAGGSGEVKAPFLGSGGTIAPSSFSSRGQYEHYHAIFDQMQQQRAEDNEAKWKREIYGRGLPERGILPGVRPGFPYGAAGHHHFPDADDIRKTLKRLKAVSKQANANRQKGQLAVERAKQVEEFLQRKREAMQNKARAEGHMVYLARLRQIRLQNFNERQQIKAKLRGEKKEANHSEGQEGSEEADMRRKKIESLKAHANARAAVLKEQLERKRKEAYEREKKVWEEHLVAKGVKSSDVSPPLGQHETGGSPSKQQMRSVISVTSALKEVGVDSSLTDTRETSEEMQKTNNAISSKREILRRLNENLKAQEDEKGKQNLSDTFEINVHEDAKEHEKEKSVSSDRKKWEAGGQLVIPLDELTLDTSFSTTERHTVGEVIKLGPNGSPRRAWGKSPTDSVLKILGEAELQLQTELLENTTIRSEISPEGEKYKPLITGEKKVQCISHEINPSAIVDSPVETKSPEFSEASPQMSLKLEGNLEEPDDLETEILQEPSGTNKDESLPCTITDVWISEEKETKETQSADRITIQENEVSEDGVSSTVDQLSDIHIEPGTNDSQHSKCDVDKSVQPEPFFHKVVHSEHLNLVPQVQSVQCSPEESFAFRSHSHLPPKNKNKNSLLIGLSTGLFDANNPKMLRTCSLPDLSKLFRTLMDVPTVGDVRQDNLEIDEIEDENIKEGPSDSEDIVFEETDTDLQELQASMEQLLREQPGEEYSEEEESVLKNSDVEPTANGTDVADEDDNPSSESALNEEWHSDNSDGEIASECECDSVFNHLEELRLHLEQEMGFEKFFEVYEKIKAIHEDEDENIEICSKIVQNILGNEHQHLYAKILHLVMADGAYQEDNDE
Nature of the assay: Competitive binding affinity to NEK1 (unknown origin) at 10 uM in presence of ATP relative to control.

The structures appear in SMILES notation. A value given as a limit tells only on which side of the number the result lay.

eIF-2-alpha kinase GCN2 (Homo sapiens), Q9P2K8 [S808G], sequence (Q9P2K8 whole entry S808G, the tested form may be a part): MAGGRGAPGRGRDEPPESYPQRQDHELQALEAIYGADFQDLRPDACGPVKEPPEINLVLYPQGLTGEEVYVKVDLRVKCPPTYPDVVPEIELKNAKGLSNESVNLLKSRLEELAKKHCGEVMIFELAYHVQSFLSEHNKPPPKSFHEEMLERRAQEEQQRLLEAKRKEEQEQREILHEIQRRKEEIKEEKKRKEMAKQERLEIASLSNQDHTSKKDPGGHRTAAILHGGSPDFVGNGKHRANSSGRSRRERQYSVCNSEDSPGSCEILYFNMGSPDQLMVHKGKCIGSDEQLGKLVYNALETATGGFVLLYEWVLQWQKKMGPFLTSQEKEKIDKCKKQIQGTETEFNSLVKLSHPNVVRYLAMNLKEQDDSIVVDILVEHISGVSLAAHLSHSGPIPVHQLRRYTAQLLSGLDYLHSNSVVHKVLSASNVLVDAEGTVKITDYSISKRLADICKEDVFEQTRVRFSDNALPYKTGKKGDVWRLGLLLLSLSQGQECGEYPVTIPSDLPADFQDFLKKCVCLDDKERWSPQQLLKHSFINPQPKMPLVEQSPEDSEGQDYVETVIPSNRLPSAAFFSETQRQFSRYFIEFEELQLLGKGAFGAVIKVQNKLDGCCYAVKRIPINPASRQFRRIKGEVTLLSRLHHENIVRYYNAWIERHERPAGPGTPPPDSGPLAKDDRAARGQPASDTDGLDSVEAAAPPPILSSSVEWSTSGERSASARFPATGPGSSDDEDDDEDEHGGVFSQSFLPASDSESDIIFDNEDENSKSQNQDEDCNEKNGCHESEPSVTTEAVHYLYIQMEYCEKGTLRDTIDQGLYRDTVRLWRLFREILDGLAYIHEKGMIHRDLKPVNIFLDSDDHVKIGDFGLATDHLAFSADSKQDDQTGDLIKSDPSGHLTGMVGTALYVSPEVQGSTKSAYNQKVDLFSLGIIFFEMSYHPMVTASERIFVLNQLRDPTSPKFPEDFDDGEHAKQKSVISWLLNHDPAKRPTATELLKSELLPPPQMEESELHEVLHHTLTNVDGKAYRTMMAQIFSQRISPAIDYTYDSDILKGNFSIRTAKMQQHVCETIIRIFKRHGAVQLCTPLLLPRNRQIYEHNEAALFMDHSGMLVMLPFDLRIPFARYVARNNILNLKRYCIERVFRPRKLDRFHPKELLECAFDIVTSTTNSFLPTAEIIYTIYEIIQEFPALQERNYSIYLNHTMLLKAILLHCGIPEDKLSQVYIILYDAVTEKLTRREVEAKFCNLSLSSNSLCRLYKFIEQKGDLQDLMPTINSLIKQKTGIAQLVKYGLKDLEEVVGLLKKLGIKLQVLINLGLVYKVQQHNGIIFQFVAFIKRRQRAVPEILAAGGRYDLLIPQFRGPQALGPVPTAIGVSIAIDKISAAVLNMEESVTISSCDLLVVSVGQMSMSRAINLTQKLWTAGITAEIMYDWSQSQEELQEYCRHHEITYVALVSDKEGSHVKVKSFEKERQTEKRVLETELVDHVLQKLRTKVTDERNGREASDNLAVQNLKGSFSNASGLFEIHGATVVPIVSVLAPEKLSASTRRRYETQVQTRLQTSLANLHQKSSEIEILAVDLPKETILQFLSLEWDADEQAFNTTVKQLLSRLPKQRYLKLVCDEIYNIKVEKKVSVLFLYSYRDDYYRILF
Tyrosine-protein kinase receptor Tie-1 (Homo sapiens), sequence (P35590 whole entry): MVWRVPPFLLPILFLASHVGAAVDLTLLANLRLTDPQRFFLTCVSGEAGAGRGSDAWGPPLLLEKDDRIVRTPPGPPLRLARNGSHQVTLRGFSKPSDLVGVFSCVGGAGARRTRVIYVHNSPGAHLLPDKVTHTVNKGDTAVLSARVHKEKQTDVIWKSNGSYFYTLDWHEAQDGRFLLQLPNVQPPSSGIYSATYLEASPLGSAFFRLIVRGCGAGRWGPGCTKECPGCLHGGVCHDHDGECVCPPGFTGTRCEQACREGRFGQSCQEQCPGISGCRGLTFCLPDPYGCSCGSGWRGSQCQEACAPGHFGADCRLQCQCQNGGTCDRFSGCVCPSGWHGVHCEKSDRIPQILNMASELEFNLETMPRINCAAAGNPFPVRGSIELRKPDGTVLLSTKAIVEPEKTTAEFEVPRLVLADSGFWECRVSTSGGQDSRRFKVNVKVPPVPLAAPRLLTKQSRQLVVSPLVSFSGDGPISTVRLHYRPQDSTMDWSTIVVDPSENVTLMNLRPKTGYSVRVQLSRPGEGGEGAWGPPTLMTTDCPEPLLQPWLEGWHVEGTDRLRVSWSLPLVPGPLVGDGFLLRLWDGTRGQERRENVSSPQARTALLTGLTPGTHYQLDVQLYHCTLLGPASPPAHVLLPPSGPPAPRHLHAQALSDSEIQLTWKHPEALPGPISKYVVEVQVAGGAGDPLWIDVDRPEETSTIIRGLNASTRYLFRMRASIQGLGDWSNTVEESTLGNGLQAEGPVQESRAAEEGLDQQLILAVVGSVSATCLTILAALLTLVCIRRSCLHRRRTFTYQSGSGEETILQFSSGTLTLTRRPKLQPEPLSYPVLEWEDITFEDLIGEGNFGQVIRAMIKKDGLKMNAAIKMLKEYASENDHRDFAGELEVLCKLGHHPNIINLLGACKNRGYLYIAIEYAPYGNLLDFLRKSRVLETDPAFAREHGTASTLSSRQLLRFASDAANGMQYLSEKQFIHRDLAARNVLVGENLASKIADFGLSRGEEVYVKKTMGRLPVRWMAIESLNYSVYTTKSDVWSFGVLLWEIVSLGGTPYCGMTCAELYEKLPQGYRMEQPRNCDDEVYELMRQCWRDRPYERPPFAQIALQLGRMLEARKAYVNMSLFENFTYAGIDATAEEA
Receptor-type tyrosine-protein kinase FLT3 (Homo sapiens), P36888 [UNDEFINED MUTATION], sequence (P36888 whole entry, looked up, stated change not applied): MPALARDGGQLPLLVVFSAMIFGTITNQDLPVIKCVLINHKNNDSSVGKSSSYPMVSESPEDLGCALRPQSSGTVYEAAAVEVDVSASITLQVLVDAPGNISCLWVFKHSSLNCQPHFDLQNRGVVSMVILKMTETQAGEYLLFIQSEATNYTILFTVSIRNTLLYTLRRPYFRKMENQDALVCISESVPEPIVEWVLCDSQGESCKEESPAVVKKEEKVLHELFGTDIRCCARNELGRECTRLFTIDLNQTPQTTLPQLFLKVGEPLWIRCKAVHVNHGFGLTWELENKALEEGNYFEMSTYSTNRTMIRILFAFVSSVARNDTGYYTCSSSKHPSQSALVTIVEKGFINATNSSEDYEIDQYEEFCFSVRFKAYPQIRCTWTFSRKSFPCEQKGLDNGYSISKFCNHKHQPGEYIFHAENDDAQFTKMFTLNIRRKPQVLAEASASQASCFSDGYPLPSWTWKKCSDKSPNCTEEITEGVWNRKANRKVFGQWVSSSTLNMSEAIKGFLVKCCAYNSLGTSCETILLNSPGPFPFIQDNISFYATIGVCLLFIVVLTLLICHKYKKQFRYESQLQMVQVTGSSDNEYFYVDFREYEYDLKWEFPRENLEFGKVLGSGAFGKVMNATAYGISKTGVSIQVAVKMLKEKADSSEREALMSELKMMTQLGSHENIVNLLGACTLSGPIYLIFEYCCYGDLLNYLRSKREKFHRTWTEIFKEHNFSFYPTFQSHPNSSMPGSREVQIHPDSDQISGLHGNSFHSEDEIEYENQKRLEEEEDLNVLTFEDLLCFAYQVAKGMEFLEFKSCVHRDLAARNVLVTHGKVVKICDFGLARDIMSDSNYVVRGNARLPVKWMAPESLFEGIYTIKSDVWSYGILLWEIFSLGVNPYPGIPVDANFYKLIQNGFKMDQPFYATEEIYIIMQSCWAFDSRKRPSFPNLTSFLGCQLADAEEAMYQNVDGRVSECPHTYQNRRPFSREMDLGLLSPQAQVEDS

On to `O[C@H]1CC[C@H](Nc2nccc(-c3n[nH]c4ccccc34)n2)CC1`, for which the inhibition is 100% in assay [1], 100% in assay [2], less than 50% in the assay filed under Homo sapiens and 100% in assay [3].
Regarding `O[C@H]1CC[C@H](Nc2nccc(-n3ccc4ccccc43)n2)CC1`, the inhibition in assay [1] was 83%; in assay [2], less than 50%; in the assay listed under Homo sapiens, less than 50%; in assay [3] it was 74%; in assay [4], less than 50%; in assay [5] it was 84%.
Regarding `O[C@H]1CC[C@H](Nc2nccc(-n3ncc4ccccc43)n2)CC1`, the inhibition was 100% in assay [1]; 100% in assay [2]; less than 50% in the assay filed under Homo sapiens; 91% in assay [3]; less than 50% in assay [4]; 96% in assay [5].
Take `O[C@H]1CC[C@H](Nc2nccc(-n3nnc4ccccc43)n2)CC1`: the inhibition is 99% in assay [1]; 98% in assay [2]; less than 50% in the assay filed under Homo sapiens; 100% in assay [3]; less than 50% in assay [4]; 98% in assay [5].
For `CS(=O)(=O)CCCOc1cccc2c1ccn2-c1ccnc(N[C@H]2CC[C@H](C(=O)N3CCC(O)CC3)CC2)n1`, the inhibition in assay [1] and in assay [5] was greater than 85% throughout.
